Here are results for six compounds from ChEMBL document CHEMBL1149558, “Synthesis of symmetrical C- and pseudo-symmetrical O-linked disaccharide analogs for arabinosyltransferase inhibitory activity in Mycobacterium tuberculosis” (Bioorg Med Chem Lett, 2007).

The test system of assay [1] is Mycobacterium avium. Description: Antimycobacterial activity against Mycobacterium avium at 12.8 ug/mL. It counts as functional, organism-based. A digest of the protocol:
(§1)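 Colorimetric broth microdilution against M. tuberculosis H37Ra (ATCC 25177) and M. avium NJ 211. Initial screen at 1.28 and 12.8 μg/mL. Activity was confirmed with […] dilutions at 16, 8 and 4 μg/mL to set the MIC.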

Assay [2] deals with Mycobacterium tuberculosis. As to the kind of experiment: Antimycobacterial activity against Mycobacterium tuberculosis H37Ra. The class given is functional. A digest of the protocol:
as §1

Assay [3] concerns the target T1, Probable arabinosyltransferase A (Mycobacterium tuberculosis) (UniProt P9WNL9).
T1 sequence (whole entry): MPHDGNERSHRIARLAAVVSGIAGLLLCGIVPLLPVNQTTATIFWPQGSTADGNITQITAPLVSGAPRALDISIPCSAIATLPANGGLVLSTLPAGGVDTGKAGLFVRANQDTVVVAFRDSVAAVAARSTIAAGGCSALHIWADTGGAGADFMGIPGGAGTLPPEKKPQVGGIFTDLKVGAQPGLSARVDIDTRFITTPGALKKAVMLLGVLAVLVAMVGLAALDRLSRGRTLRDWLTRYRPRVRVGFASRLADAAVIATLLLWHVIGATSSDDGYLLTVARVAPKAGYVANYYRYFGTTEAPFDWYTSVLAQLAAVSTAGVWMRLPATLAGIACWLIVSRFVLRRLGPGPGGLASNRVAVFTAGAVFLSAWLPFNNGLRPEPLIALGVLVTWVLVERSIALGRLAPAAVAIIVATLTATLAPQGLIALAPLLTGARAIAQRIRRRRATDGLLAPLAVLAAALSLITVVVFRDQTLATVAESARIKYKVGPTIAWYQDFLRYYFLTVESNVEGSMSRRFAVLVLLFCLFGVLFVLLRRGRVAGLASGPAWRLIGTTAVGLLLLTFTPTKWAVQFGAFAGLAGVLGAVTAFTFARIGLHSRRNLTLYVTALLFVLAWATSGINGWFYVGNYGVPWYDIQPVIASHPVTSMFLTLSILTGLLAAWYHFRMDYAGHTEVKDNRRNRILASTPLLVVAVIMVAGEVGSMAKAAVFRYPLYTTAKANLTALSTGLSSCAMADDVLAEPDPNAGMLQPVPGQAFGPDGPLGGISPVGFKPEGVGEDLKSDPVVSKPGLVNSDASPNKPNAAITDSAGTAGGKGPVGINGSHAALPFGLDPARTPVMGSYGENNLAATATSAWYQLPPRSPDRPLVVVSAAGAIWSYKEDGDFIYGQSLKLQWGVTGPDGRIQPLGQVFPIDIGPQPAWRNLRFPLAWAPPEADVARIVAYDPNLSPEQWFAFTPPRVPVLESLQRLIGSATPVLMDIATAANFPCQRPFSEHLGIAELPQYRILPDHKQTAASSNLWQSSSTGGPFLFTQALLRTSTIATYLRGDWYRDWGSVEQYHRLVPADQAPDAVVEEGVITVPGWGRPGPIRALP
As to the kind of experiment: Inhibition of Mycobacterium smegmatis arabinosyl transferase assessed as [14C]arabinofuranose incorporation at 3.6 mM. The conditions noted are these: Mycolicibacterium smegmatis. The gist of the method:
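Cell-free competition arabinosyltransferase acceptor assay with membranes and [14C]DPA as glycosyl donor. The read-out is inhibition of [14C]Araf incorporation into the α(1→5)-linked 1-O-octyl arabinofuranosyl disaccharide acceptor at 0.4 mM. Test compounds were run at 3.6 mM, and IC50 values were also derived.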

For assay [4], the system named is Mycobacterium avium. As to the kind of experiment: Antimycobacterial activity against Mycobacterium avium. The class given is functional. A digest of the protocol: as §1

Values after ≈ are worked out from the molar mass of the structure shown. Active and inactive are the calls of the source. No cut-off for these calls is given here.

One may read the MIC as the lowest concentration found to suppress growth. Read a high MIC as a less susceptible organism. Regarding `CC(C)(C)[Si](C)(C)O[C@H]1[C@H](O[Si](C)(C)C(C)(C)C)[C@@H](CO[C@H]2O[C@H](CN=[N+]=[N-])[C@@H](O)[C@@H]2O)O[C@@H]1CN=[N+]=[N-]`, the outcome with Mycobacterium avium [1] was inactive. For the same compound, the MIC in assay [2] is 16 µg/mL (≈ 27.8 µM).
Take `CC[C@@H](CO)NCCN[C@@H](CC)CO` [ETHAMBUTOL]: 2 µg/mL (≈ 9.79 µM) was the least that counted as inhibitory in assay [2] (MIC).
As to `O[C@H]1[C@H](O)[C@@H](CN(CC2CCCCC2)CC2CCCCC2)O[C@@H]1CC[C@H]1O[C@H](CN(CC2CCCCC2)CC2CCCCC2)[C@@H](O)[C@@H]1O`, the outcome in assay [3] was Active. The MIC (in assay [2]; with Mycobacterium avium [4]) was 16 µg/mL (≈ 23.6 µM) each time.
Regarding `O[C@H]1[C@H](O)[C@@H](CN(CC2CCCCC2)CC2CCCCC2)O[C@@H]1/C=C/[C@H]1O[C@H](CN(CC2CCCCC2)CC2CCCCC2)[C@@H](O)[C@@H]1O`, the outcome in assay [3] was Active. Also, the MIC (in assay [2]; in the assay on Mycobacterium avium [4]) was 8 µg/mL (≈ 11.9 µM) throughout.
In the case of `CC(C)(C)[Si](C)(C)O[C@H]1[C@H](O[Si](C)(C)C(C)(C)C)[C@@H](CN(CC2CCCCC2)CC2CCCCC2)O[C@@H]1CO[C@H]1O[C@H](CN(CC2CCCCC2)CC2CCCCC2)[C@@H](O)[C@@H]1O`, in the assay with Mycobacterium avium [1], the outcome was inactive. The compound also yielded a minimum inhibitory concentration (MIC) in assay [2] of more than 12.8 µg/mL.
On to `O[C@@H]1[C@@H](OC[C@H]2O[C@H](CN(CC3CCCCC3)CC3CCCCC3)[C@@H](O)[C@@H]2O)O[C@H](CN(CC2CCCCC2)CC2CCCCC2)[C@H]1O`, for which the result in assay [3] was Active. Moreover, the MIC in assay [2] came out at 8 µg/mL (≈ 11.8 µM); in the assay on Mycobacterium avium [4] it was 16 µg/mL (≈ 23.6 µM).
